Data from ChEMBL document CHEMBL1122996, “Interactions of apomorphine with serum and tissue proteins” (J Med Chem, 1985).

Tests used:
Mus musculus [1] = species: Mus musculus; assay: Radio activity accumulation in cerebellum (Excreatable reactivity) on 14 days; type: functional
Procedure, shortened: (§1)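 Male CD-1 mice (~35 g, n=10 per group) given apomorphine 30 mg/kg fortified with [3H]-apomorphine (0.153 mCi/kg) ip, either once or daily for 14 days. Sampled 24 h after the last dose: plasma from infraorbital sinus (extractable and nonextractable radioactivity) and brain regions (striatum, cerebellum, forebrain without striatum). Radioactivity expressed as µg apomorphine equivalent per mL or per g […].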

Sus scrofa [2] = species: Sus scrofa; assay: Percentage binding to swine plasma proteins at 50 ug/mL concentration of the compound; type: cell-free
Procedure, shortened: (§2)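 Plasma came from male Sprague-Dawley rats (~450 g, ether, vena cava blood, lithium heparin) or from six mature female swine (jugular catheter, heparinized). It was spiked with 1-HCl (10 ng–50 µg/mL) containing 0.5 mCi/mL [³H]-1. Samples were ultrafiltered as for human plasma, and the ultrafiltrate was analysed by HPLC peak-collection LSC. N = 4.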

Mus musculus [3] = species: Mus musculus; assay: Radio activity accumulation in plasma (Excreatable reactivity) on 14 days; type: functional; procedure, shortened: as §1
Mus musculus [4] = species: Mus musculus; assay: Radio activity accumulation in nonextractable radioactivity in plasma brain striatum (Excreatable reactivity) on day 1; type: functional; procedure, shortened: as §1
Albumin [5] = target: T1, Albumin (Bos taurus, UniProt P02769); assay: Covalent binding of compound to serum albumin after 1 hr when the level of [8,9-3H2]-1is 2.3 dpm *10e6; details: cattle
Procedure, shortened: (§3)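 BSA (32 mg) with 2 mg apomorphine HCl hemihydrate plus tritiated [8,9-3H2]apomorphine at the level stated, in pH 7.4 phosphate buffer, 2.1 mL total, incubated 1 h. Incubates were extracted twice with ethyl acetate. Protein-bound radioactivity was measured by LSC after one of three workups: perchloric acid precipitation with repeated trifluoroacetic acid-ethanol washes; Sephadex G-25 gel filtration in 1% sodium lauryl sulfate buffer; or 4-day dialysis.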

Mus musculus [6] = species: Mus musculus; assay: Radio activity of [3H]-l in mice in GI tract with its contents on 14 days; type: functional, Gastrointestinal tract
Procedure, shortened: (§4)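 Male CD-1 mice (~35 g, n=10 per group) received apomorphine 30 mg/kg with [3H]-apomorphine (0.153 mCi/kg) ip, once or daily for 14 days. Killed 24 h after the last dose; GI tract (with contents or washed with distilled water), liver and kidney (rinsed of blood) and skeletal tissue taken. Radioactivity given as % of total dose; skeletal tissue as % dose/g wet weight.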

Mus musculus [7] = species: Mus musculus; assay: Radio activity accumulation in forebrain without striatum (Excreatable reactivity) on 14 days; type: functional; procedure, shortened: as §1
Mus musculus [8] = species: Mus musculus; assay: Radio activity in skeletal tissue (% dose/g of wet wt) on 14 days; type: functional; procedure, shortened: as §4
Mus musculus [9] = species: Mus musculus; assay: Radio of accumulation of radioactivity from 14 to 1 day in nonextractable radioactivity in plasma brain; type: functional
Procedure, shortened: (§5)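 Male CD-1 mice (~35 g, 10 per group) received 1 at 30 mg/kg ip with [³H]-1 (0.153 mCi/kg), once or daily for 14 days, with free access to food and water. At 24 h after the last dose, plasma (infraorbital sinus), brain regions, kidney, liver and GI tract were taken for radioactivity counting. The accumulation ratio is radioactivity after 14 doses divided by radioactivity after 1 dose.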

Mus musculus [10] = species: Mus musculus; assay: Radio activity accumulation in nonextractable radioactivity in striatum (Excreatable reactivity) on 14 days; type: functional; procedure, shortened: as §1
Mus musculus [11] = species: Mus musculus; assay: Ratio of accumulation of radioactivity from 14 to 1 day in extractable reactivity in plasma; type: functional; procedure, shortened: as §5
Homo sapiens [12] = species: Homo sapiens; assay: Percentage binding to human plasma proteins was determined by measuring HPLC peak at 50.0 micro g/ml concentration in plasma; type: cell-free
Procedure, shortened: (§6)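 Fresh plasma from fasted healthy human volunteers was spiked with 1-HCl plus [³H]-1 tracer. It was incubated 10 min at 37 °C and ultrafiltered through YMT membranes (1000g, 5 min, 37 °C). Ultrafiltrate was acidified with pH 3.0 acetate buffer containing carrier 1-HCl, argon-flushed and frozen at -15 °C. Phenyl-column HPLC was read by peak-eluate collection LSC, UV peak area, or radiochemical detection. % bound was calculated from total vs ultrafiltrate using a plasma water fraction of 0.93.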

Sus scrofa [13] = species: Sus scrofa; assay: Percentage binding to swine plasma proteins at 20.0 ug/mL concentration of the compound; type: cell-free; procedure, shortened: as §2
Mus musculus [14] = species: Mus musculus; assay: Radio activity of [3H]-l in mice kidney on 14 days; type: functional; procedure, shortened: as §4
Mus musculus [15] = species: Mus musculus; assay: Radio activity covalently bound to cerebellum of mouse brain; type: functional
Procedure, shortened: (§7)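 Male CD-1 mice (~35 g, n=10) given apomorphine 30 mg/kg with [3H]-apomorphine (0.153 mCi/kg) ip daily for 14 days, killed 24 h after the last dose. Plasma from infraorbital sinus; brain split into striatum, cerebellum, forebrain without striatum. Protein-bound radioactivity expressed as µg/g protein (albumin equivalent; plasma µg/mL) and as % of total tissue radioactivity.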

Albumin [16] = target: T1, Albumin; assay: Covalent binding of compound to serum albumin after 1 hr when the level of [8,9-3H2]-1is 2.2 dpm *10e6; details: cattle; procedure, shortened: as §3
Mus musculus [17] = species: Mus musculus; assay: Radio activity accumulation in forebrain without striatum (Excreatable reactivity) on day 1; type: functional; procedure, shortened: as §1
Rattus norvegicus [18] = species: Rattus norvegicus; assay: Percentage binding to rat plasma proteins at 0.10 ug/mL concentration of the compound; type: cell-free; procedure, shortened: as §2
Rattus norvegicus [19] = species: Rattus norvegicus; assay: Percentage binding to rat plasma proteins at 1 ug/mL concentration of the compound; type: cell-free; procedure, shortened: as §2
Homo sapiens [20] = species: Homo sapiens; assay: Percentage binding to human plasma proteins was determined by collecting HPLC eluate at 0.10 micro g/ml concentration of compound 1 in plasma; type: cell-free; procedure, shortened: as §6
Mus musculus [21] = species: Mus musculus; assay: Radio activity accumulation in cerebellum (Excreatable reactivity) on day 1; type: functional; procedure, shortened: as §1
Mus musculus [22] = species: Mus musculus; assay: Ratio of accumulation of radioactivity from 14 to 1 day in GI tract with its contents; type: functional, Gastrointestinal tract; procedure, shortened: as §5
Mus musculus [23] = species: Mus musculus; assay: Radio activity of [3H]-l in mice liver on 14 days; type: functional; procedure, shortened: as §4
Sus scrofa [24] = species: Sus scrofa; assay: Percentage binding to swine plasma proteins a t0.01 ug/mL concentration of the compound; type: cell-free; procedure, shortened: as §2
Albumin [25] = target: T1, Albumin; assay: Covalent binding of compound to serum albumin after 1 hr when the level of [8,9-3H2]-1is 2.0 dpm *10e6; details: cattle; procedure, shortened: as §3
Mus musculus [26] = species: Mus musculus; assay: Ratio of accumulation of radioactivity from 14 to 1 day in plasma contents; type: functional; procedure, shortened: as §5
Rattus norvegicus [27] = species: Rattus norvegicus; assay: Percentage binding to rat plasma proteins at 50.0 ug/mL concentration of the compound; type: cell-free; procedure, shortened: as §2
Mus musculus [28] = species: Mus musculus; assay: Radio activity of [3H]-l in washed mice GI tract on 14 days; type: functional, Gastrointestinal tract; procedure, shortened: as §4
Rattus norvegicus [29] = species: Rattus norvegicus; assay: Percentage binding to rat plasma proteins at 0.01 ug/mL concentration of the compound; type: cell-free; procedure, shortened: as §2
Mus musculus [30] = species: Mus musculus; assay: Ratio of accumulation of radioactivity from 14 to 1 day in striatum; type: functional; procedure, shortened: as §5
Albumin [31] = target: T1, Albumin; assay: Covalent binding of compound to serum albumin after 1 hr when the level of [8,9-3H2]-1is 2.2 dpm *10e6 expressed as mol of drug/mol of serum albumin; details: cattle; procedure, shortened: as §3
Mus musculus [32] = species: Mus musculus; assay: Ratio of accumulation of radioactivity from 14 to 1 day in washed gastro intestinal track; type: functional; procedure, shortened: as §5
Sus scrofa [33] = species: Sus scrofa; assay: Percentage binding to swine plasma proteins at 10.0 ug/mL concentration of the compound; type: cell-free; procedure, shortened: as §2
Albumin [34] = target: T1, Albumin; assay: Covalent binding of compound to serum albumin after 1 hr when the level of [8,9-3H2]-1is 2.0 dpm *10e6 expressed as mol of drug/mol of serum albumin; details: cattle; procedure, shortened: as §3
Mus musculus [35] = species: Mus musculus; assay: Percentage of covalently bound total in forebrain without striatum of mouse; type: functional; procedure, shortened: as §7

T1 sequence (P02769 whole entry): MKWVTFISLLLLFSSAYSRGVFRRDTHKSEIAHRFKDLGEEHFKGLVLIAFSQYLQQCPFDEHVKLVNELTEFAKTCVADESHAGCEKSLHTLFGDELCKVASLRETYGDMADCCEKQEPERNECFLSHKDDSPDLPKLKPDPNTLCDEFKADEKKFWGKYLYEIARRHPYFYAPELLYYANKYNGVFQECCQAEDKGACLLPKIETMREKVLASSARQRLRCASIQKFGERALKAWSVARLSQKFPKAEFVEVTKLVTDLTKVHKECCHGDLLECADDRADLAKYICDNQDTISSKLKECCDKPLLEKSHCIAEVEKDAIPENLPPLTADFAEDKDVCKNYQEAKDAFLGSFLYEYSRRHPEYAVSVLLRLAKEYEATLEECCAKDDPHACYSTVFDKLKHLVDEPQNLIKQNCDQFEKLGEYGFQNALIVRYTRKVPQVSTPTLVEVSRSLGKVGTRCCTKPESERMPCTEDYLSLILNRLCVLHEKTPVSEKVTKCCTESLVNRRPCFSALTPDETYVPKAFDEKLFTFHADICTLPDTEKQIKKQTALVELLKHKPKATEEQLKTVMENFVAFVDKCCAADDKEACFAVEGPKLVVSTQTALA

## CN1CCc2cccc3c2[C@H]1Cc1ccc(O)c(O)c1-3 [APOMORPHINE]
Mus musculus [1]
  Accumulation: 57.3 µg/g
Sus scrofa [2]
  Binding: 87%
Mus musculus [3]
  Accumulation: 1.42 µg/mL
Mus musculus [4]
  Accumulation: 21.4 µg/g
Albumin [5]
  Binding: 6215 dpm mg-1
Mus musculus [6]
  Amount: 4.01%
Mus musculus [7]
  Accumulation: 69.6 µg/g
Mus musculus [8]
  Amount: 0.394%
Mus musculus [9]
  Ratio: 2.6
Mus musculus [10]
  Accumulation: 56.9 µg/g
Mus musculus [11]
  Ratio: 2.6
Homo sapiens [12]
  Binding: 94.9%
Sus scrofa [13]
  Binding: 86.2%
Mus musculus [14]
  Amount: 0.331%
Mus musculus [15]
  Binding: 0.98 µg/g
Albumin [16]
  Binding: 3850 dpm mg-1
Mus musculus [17]
  Accumulation: 23.1 µg/g
Rattus norvegicus [18]
  Binding: 90.4%
Rattus norvegicus [19]
  Binding: 90.4%
Homo sapiens [20]
  Binding: 97.8%
Mus musculus [21]
  Accumulation: 20 µg/g
Mus musculus [22]
  Ratio: 2.7
Mus musculus [23]
  Amount: 0.99%
Sus scrofa [24]
  Binding: 94.8%
Albumin [25]
  Binding: 4848 dpm mg-1
Mus musculus [26]
  Ratio: 2.6
Rattus norvegicus [27]
  Binding: 89.1%
Mus musculus [28]
  Amount: 0.558%
Rattus norvegicus [29]
  Binding: 91.3%
Mus musculus [30]
  Ratio: 2.7
Albumin [31]
  Binding: 2.1 M of drug (M of BSA)-1
Mus musculus [32]
  Ratio: 9.7
Sus scrofa [33]
  Binding: 86.8%
Albumin [34]
  Binding: 3 M of drug (M of BSA)-1
Mus musculus [35]
  Binding: 1.62%
